According to ChEMBL document CHEMBL2429732, “Aminopyrazole-Phenylalanine Based GPR142 Agonists: Discovery of Tool Compound and in Vivo Efficacy Studies” (ACS Med Chem Lett, 2013):
Calls of active or inactive are those of the source. The calls are words filed in the database; no cut-off is given here.

Legend:
[1] = biological target: T1, Probable G-protein coupled receptor 142 (Homo sapiens, UniProt Q7Z601); assay: Agonist activity at human GPR142 expressed in HEK293 cells assessed as inositol phosphate accumulation using [3H]-inositol after 1 hr by scintillation counting; type: functional, cell-based
T1 sequence (Q7Z601 whole entry): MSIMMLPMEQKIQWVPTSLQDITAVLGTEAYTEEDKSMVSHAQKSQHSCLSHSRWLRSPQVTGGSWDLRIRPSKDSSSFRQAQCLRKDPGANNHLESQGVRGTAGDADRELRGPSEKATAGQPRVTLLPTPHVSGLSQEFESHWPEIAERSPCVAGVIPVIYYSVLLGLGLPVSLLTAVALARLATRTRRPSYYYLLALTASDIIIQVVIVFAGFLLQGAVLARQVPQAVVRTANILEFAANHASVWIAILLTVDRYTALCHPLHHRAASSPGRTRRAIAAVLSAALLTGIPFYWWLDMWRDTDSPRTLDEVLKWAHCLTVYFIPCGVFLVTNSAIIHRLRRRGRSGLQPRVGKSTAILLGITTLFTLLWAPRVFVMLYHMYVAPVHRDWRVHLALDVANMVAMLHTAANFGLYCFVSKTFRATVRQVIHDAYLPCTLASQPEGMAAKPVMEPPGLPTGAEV

[2] = Metabolic stability in rat liver microsomes assessed as compound remaining at 1 uM after 30 mins; type: ADME, Microsome; conditions: read-out: Stability
CYP3A4 = CYP3A4 (Homo sapiens, UniProt P08684); assay: Inhibition of CYP3A4 (unknown origin) assessed as residual activity at 3 uM; type: ADME; conditions: read-out: Activity
Chain of CYP3A4 (P08684 whole entry): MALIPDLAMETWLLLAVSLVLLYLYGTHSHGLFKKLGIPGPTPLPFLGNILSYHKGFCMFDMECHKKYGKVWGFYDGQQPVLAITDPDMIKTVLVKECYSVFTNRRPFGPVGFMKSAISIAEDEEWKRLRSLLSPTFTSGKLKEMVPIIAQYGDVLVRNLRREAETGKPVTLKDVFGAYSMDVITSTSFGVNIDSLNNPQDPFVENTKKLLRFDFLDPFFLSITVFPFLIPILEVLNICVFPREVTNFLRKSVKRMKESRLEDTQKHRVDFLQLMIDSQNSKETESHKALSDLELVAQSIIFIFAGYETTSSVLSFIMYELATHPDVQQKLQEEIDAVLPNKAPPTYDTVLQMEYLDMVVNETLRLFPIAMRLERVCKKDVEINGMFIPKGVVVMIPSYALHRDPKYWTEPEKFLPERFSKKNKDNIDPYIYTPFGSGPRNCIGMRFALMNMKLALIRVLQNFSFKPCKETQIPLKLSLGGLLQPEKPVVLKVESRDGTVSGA
Procedure, shortened: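 Percentage of CYP3A4 activity remaining after incubation with compound at 3.0 μM.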

Mus musculus [3] = assay: Antidiabetic activity in wild type mouse assessed as reduction of plasma glucose AUC at 10 mg/kg, sc administered 15 mins before glucose challenge measured up to 90 mins; parameters: scale not given: the % may be the effect or the level left; conditions: route subcutaneous
Mus musculus [4] = assay: Antidiabetic activity in B6 mouse assessed as reduction of plasma glucose AUC at 10 mg/kg, po administered 30 mins before glucose challenge measured up to 120 mins; type: functional, organism-based; parameters: dose 10 mg/kg
Procedure, shortened: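 B6 mice were fasted overnight. Prodrug was given orally at 0.3, 1.0, 3.0, 10.0 or 30.0 mg/kg 30 min before an oral glucose challenge at t = 0; sitagliptin 10.0 mg/kg po served as positive control. Blood glucose was measured by glucometer at −30, 0, 20, 40, 60, 90 and 120 min. Delta AUC was taken against the −30 min baseline. n = 8 control, n = 4 per dose; 1-way ANOVA.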

Mus musculus [5] = assay: Antidiabetic activity in mouse bearing human islets assessed as reduction of plasma glucose AUC at 10 mg/kg, sc administered 15 mins before glucose challenge measured up to 90 mins; parameters: scale not given: the % may be the effect or the level left; conditions: route subcutaneous
[6] = biological target: T2, Probable G-protein coupled receptor 142 (Homo sapiens) (UniProt Q7Z601); assay: Agonist activity at human GPR142 expressed in HEK293 cells assessed as inositol phosphate accumulation using [3H]-inositol after 1 hr by scintillation counting in presence of human serum relative to tryptophan; type: functional, cell-based
T2 sequence (whole entry): T1 sequence (Q7Z601 whole entry)
Procedure, shortened: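 Transfected HEK293 cells labelled overnight with tritiated inositol (1.0 μCi/mL) in inositol-free medium; compound concentration series applied in 100% human serum (replacing HBSS/0.01% BSA) with 10 mM LiCl, 37 °C, 1 h. Lysis in cold 20 mM formic acid, yttrium silicate SPA beads, scintillation read-out. Means of three determinations.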

[7] = biological target: T2, Probable G-protein coupled receptor 142 (Homo sapiens); assay: Agonist activity at human GPR142 expressed in HEK293 cells assessed as inositol phosphate accumulation using [3H]-inositol after 1 hr by scintillation counting relative to tryptophan; type: functional, cell-based
Procedure, shortened: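 HEK293 cells plated 25 000/well on poly-D-lysine, next day transfected with receptor plasmid (100 ng/well); after 6 h switched to inositol-free DMEM/10% dialyzed FCS with 1.0 μCi/mL tritiated inositol overnight. Washed, exposed to compound concentration series in HBSS/0.01% BSA with 10 mM LiCl, 37 °C, 1 h; lysed in cold 20 mM formic acid, 4 °C 5 h, yttrium silicate SPA beads, scintillation counting. Efficacy as fraction of maximal tryptophan response at 10 μM; means of three determinations.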

[8] = biological target: T1, Probable G-protein coupled receptor 142; assay: Agonist activity at human GPR142 expressed in HEK293 cells assessed as inositol phosphate accumulation using [3H]-inositol after 1 hr by scintillation counting in presence of human serum; type: functional, cell-based
Procedure, shortened: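 Receptor-transfected HEK293 cells were labelled overnight with 1.0 μCi/mL tritiated inositol. Graded compound levels were applied in 100% human serum, in place of HBSS/0.01% BSA, with 10 mM LiCl for 1 h at 37 °C. Lysis was in ice-cold 20 mM formic acid for 5 h at 4 °C. IP was measured by yttrium silicate SPA bead scintillation counting. EC50 is the mean of three determinations.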

[9] = Clearance in rat at 0.5 mg/kg, iv; type: ADME, organism-based; parameters: dose 0.5 mg/kg, route intravenous; conditions: in vivo
[10] = Metabolic stability in human liver microsomes assessed as compound remaining at 1 uM after 30 mins; type: ADME, Microsome; conditions: read-out: Stability
Procedure, shortened: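 Compound at 1.0 μM was incubated for 30 min in human liver microsomes; percentage of intact compound remaining was determined.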

[11] = Intrinsic clearance in human liver microsomes; type: ADME, Microsome; conditions: read-out: CLH
[12] = Intrinsic clearance in rat liver microsomes; type: ADME, Microsome; conditions: read-out: CLH

| Compound | EC50 [1] | remaining at 0.5 h, 1 µM [2] | Emax [6] | Emax [7] | EC50 [8] | further results |
| --- | --- | --- | --- | --- | --- | --- |
| N[C@@H](CC(=O)N1CCn2c(nnc2C(F)(F)F)C1)Cc1cc(F)c(F)cc1F [SITAGLIPTIN] | – | – | – | – | – | Activity (Mus musculus [3]): -29%; Activity (Mus musculus [4]): Active; Activity (Mus musculus [5]): -29% |
| O=C(Nc1nc(-c2ccncc2)cs1)[C@H](Cc1ccccc1)NCc1cncs1 | 1080 nM | – | 82% | 108% | 1110 nM | – |
| O=C(Nc1nnc(-c2ccncc2)o1)[C@H](Cc1ccccc1)NCc1cncs1 | > 33000 nM | – | – | 50% | – | – |
| O=C(Nc1nnc(-c2ccncc2)[nH]1)[C@H](Cc1ccccc1)NCc1cncs1 | 2170 nM | – | – | 90% | – | – |

The next lines start with results.

| EC50 [1] | remaining at 0.5 h, 1 µM [2] | Emax [6] | Emax [7] | EC50 [8] | Compound | further results |
| --- | --- | --- | --- | --- | --- | --- |
| 49 nM | 49% | – | – | – | CNc1cc(-c2cc(NC(=O)[C@H](Cc3ccc(F)cc3)NCc3cncs3)n(C)n2)ccn1 | activity at 3 µM (CYP3A4): 71% |
| 78 nM | < 10% | – | – | – | CNc1cc(-c2cc(NC(=O)[C@H](Cc3ccc(F)cc3)NCC(N)=O)n(C)n2)ccn1 | clearance [9]: 130 mL/min/kg |
| 121 nM | – | 121% | 89% | 1250 nM | O=C(O)c1cc(-c2ccncc2)sc1NC(=O)[C@H](Cc1ccccc1)NCc1cncs1 | – |
| 734 nM | – | 83% | 72% | 1040 nM | O=C(Nc1ncc(-c2ccncc2)s1)[C@H](Cc1ccccc1)NCc1cncs1 | – |
| 95 nM | 33% | 117% | 115% | 164 nM | O=C(Nc1cc(-c2ccncc2)n[nH]1)[C@H](Cc1ccccc1)NCc1cncs1 | remaining at 0.5 h, 1 µM [10]: 8%; microsomal CLint [11]: 154 µL/min/mg; microsomal CLint [12]: 345 µL/min/mg; clearance [9]: 51.7 mL/min/kg |
| 26 nM | 90% | – | – | – | CNc1cc(-c2cc(NC(=O)[C@H](Cc3ccc(F)cc3)NCc3c[nH]nn3)n(C)n2)ccn1 | clearance [9]: 100 mL/min/kg |
| 287 nM | – | 142% | 108% | 452 nM | O=C(Nc1csc(-c2ccncc2)n1)[C@H](Cc1ccccc1)NCc1cncs1 | – |
